Test results as given in ChEMBL document CHEMBL2384937, “Design, synthesis and biological evaluation of novel pyrimidine, 3-cyanopyridine and m-amino-N-phenylbenzamide based monocyclic EGFR tyrosine kinase inhibitors” (Bioorg Med Chem, 2013).

Assays:
[1] = target: Receptor tyrosine-protein kinase erbB-2 (Homo sapiens, UniProt P04626); experiment: Inhibition of recombinant ErbB-2 (unknown origin) after 10 mins by DELFIA/time-resolved fluorometry
Summary of the method: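 Compound in DMSO, diluted in 25 mM HEPES pH 7.4, preincubated 10 min at room temperature with 12.5 ng recombinant ErbB-2. Reaction buffer with 20 mM HEPES, 2 mM MnCl₂, Na₃VO₄ and 1 mM DTT; 0.1 mM ATP–50 mM MgCl₂ added for 1 h. After washes, europium-labeled anti-phosphotyrosine antibody (400 ng) 1 h; enhancement solution, time-resolved fluorescence ex 340/em 615 nm. IC50 from percent-inhibition curves.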

[2] = target: Epidermal growth factor receptor (Homo sapiens, UniProt P00533); experiment: Inhibition of recombinant EGFR (unknown origin) after 10 mins by DELFIA/time-resolved fluorometry
A549 = experiment: Cytotoxicity against human A549 cells after 2 days by sulforhodamine B assay; format: functional, cell-based; settings: A549, 48 h
Summary of the method: (§1)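 Cells plated at 5 × 10⁴/mL in RPMI-1640 with 5% fetal bovine serum; next day dosed at 0.5, 5, 50, 500 and 5000 ng/mL and cultured 2 days. Survival read by sulforhodamine B staining; IC50 taken from growth curves. Standard deviations below 30%.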

HL-60 = experiment: Cytotoxicity against human HL60 cells after 2 days by sulforhodamine B assay; format: functional, cell-based; settings: HL-60, 48 h; summary of the method: as §1

Receptor tyrosine-protein kinase erbB-2, sequence (P04626 whole entry): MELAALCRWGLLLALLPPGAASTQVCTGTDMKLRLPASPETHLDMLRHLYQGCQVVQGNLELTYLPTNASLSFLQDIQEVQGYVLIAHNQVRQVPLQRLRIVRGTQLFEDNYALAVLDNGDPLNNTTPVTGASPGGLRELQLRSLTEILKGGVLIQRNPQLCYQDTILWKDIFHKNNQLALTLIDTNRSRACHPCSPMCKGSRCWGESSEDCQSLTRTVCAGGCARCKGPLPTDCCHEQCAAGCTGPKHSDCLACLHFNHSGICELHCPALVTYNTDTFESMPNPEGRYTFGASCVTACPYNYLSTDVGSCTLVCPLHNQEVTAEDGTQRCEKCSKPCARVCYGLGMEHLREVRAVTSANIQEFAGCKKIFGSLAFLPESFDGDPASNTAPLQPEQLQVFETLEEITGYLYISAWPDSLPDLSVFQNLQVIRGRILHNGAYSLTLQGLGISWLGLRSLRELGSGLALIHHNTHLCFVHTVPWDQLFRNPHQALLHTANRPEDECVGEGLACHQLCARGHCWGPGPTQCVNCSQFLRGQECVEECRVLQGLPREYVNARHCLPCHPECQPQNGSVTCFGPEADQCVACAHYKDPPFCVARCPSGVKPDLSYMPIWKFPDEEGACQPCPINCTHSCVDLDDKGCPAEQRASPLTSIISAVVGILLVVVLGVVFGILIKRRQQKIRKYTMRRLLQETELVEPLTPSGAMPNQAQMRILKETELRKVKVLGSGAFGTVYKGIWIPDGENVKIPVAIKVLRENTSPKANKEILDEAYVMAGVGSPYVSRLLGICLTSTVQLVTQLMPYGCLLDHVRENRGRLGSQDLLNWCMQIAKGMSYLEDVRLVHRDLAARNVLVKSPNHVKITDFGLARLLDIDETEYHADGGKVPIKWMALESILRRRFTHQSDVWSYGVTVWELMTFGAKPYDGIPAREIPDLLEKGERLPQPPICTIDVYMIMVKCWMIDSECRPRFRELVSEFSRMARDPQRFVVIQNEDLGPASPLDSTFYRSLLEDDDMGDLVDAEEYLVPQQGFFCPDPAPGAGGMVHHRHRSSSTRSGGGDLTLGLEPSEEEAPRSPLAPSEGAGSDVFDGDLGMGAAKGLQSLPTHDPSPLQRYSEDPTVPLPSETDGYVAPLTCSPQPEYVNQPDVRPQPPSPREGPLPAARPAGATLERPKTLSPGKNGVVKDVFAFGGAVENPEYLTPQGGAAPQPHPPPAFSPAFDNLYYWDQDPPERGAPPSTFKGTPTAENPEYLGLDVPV
Epidermal growth factor receptor, sequence (P00533 whole entry): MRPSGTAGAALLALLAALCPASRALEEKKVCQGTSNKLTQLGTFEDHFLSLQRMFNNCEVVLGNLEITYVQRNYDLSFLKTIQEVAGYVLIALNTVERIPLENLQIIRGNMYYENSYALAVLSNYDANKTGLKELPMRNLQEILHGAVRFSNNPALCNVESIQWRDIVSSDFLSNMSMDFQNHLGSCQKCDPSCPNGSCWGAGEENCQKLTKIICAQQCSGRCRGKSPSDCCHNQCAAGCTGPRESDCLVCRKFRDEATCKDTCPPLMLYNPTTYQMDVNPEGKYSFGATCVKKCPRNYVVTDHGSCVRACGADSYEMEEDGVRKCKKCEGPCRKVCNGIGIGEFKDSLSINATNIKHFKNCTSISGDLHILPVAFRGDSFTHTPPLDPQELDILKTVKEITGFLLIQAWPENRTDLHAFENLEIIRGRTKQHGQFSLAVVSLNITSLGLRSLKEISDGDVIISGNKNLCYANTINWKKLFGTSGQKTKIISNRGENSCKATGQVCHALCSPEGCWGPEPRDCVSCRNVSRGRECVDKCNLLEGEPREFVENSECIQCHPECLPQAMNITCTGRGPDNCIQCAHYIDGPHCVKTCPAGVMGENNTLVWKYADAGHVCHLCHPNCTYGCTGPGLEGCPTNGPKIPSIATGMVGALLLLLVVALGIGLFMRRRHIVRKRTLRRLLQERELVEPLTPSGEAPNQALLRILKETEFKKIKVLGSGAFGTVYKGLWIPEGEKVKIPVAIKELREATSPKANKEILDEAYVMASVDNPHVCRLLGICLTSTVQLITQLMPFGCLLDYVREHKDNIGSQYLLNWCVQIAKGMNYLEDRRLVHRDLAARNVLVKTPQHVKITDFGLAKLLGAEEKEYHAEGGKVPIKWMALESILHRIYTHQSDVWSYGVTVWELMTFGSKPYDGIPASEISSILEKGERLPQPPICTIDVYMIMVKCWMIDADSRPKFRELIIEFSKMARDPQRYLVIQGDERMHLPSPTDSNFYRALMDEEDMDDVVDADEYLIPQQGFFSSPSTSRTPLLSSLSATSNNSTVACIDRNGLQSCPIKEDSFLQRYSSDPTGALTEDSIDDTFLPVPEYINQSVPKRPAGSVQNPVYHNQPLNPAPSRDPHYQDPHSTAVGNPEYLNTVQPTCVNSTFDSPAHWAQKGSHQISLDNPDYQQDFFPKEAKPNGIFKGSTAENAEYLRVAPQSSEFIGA

SMILES | IC50 [1] [µM] | IC50 [2] [µM] | IC50 (A549) [µM] | IC50 (HL-60) [µM]
Cc1ncnc(Nc2ccc(OCc3cccc(F)c3)c(Cl)c2)c1/C=C/c1ccc(CNCCS(C)(=O)=O)o1 | > 10 | 0.46 | – | –
Cc1ncnc(Nc2ccc(OCc3cccc(F)c3)c(Cl)c2)c1C#Cc1ccc(CNCCS(C)(=O)=O)o1 | > 10 | 0.045 | – | –
Cc1ncnc(Oc2ccc(OCc3ccccn3)c(Cl)c2)c1C#Cc1ccc(CNCCS(C)(=O)=O)o1 | – | > 5 | – | –
Cc1ncc(C#N)c(Nc2ccc(OCc3ccccn3)c(Cl)c2)c1/C=C/c1cccc(NC(=O)/C=C/CN(C)C)c1 | > 10 | > 5 | – | –
Cc1ncc(C#N)c(Nc2ccc(OCc3ccccn3)c(Cl)c2)c1/C=C/c1ccc(CNCCS(C)(=O)=O)o1 | > 10 | > 5 | – | –
Cc1ncc(C#N)c(Nc2ccc(OCc3ccccn3)c(Cl)c2)c1C#Cc1ccc(CNCCS(C)(=O)=O)o1 | – | 1.5 | – | –
Cc1ncc(C#N)c(Oc2ccc(OCc3ccccn3)c(Cl)c2)c1C#Cc1ccc(CNCCS(C)(=O)=O)o1 | – | > 5 | – | –
CN(C)C/C=C/C(=O)Nc1ccc(-c2cncc(C#N)c2Nc2ccc(OCc3ccccn3)c(Cl)c2)cc1 | – | > 5 | > 10 | > 10
CN(C)C/C=C/C(=O)Nc1ccc(-c2cncc(C#N)c2Nc2ccc(OCc3cccc(F)c3)c(Cl)c2)cc1 | – | 0.66 | 7 | > 10
CN(C)C/C=C/C(=O)Nc1ccc(-c2cncc(C#N)c2Nc2ccc(F)c(Cl)c2)cc1 | – | 3.5 | > 10 | 6
CN1CCN(Cc2ccc(C(=O)Nc3ccc(-c4cncc(C#N)c4Nc4ccc(F)c(Cl)c4)cc3)cc2)CC1 | – | 3 | > 10 | 5
CC(=O)c1ccc(Nc2c(C#N)cncc2-c2ccc(NC(=O)/C=C/CN(C)C)cc2)cc1 | – | > 5 | > 10 | > 10
CC(=O)c1ccc(Nc2c(C#N)cncc2-c2ccc(NC(=O)c3ccc(CN4CCN(C)CC4)cc3)cc2)cc1 | – | > 5 | > 10 | 5
CCOc1cc([N+](=O)[O-])c(C(=O)Nc2ccc(OCc3ccccn3)c(Cl)c2)cc1NC(=O)/C=C/CN(C)C | – | 0.85 | 2.5 | 4
CCOc1cc(N)c(C(=O)Nc2ccc(OCc3ccccn3)c(Cl)c2)cc1NC(=O)/C=C/CN(C)C | – | 0.8 | > 10 | > 10
CCOc1cc([N+](=O)[O-])c(C(=O)Nc2ccc(OCc3ccccn3)c(Cl)c2)cc1NC(=O)c1ccc(CN2CCN(C)CC2)cc1 | – | – | 3.5 | 5
CCOc1cc([N+](=O)[O-])c(C(=O)Nc2ccc(OCc3cccc(F)c3)c(Cl)c2)cc1NC(=O)/C=C/CN(C)C | – | 2 | 3.5 | 4
CCOc1cc(N)c(C(=O)Nc2ccc(OCc3cccc(F)c3)c(Cl)c2)cc1NC(=O)/C=C/CN(C)C | – | 1.5 | 5.5 | 6
CCOc1cc([N+](=O)[O-])c(C(=O)Nc2ccc(F)c(Cl)c2)cc1NC(=O)/C=C/CN(C)C | – | 6 | > 10 | 6
CCOc1cc(N)c(C(=O)Nc2ccc(F)c(Cl)c2)cc1NC(=O)/C=C/CN(C)C | – | 4.5 | > 10 | > 10
CCOc1ccc(C(=O)Nc2ccc(OCc3ccccn3)c(Cl)c2)cc1NC(=O)/C=C/CN(C)C | – | 1.2 | > 10 | > 10
CCOc1ccc(C(=O)Nc2nccc(-c3cccnc3)n2)cc1NC(=O)/C=C/CN(C)C | – | 6 | > 10 | > 10
CCOc1ccc(C(=O)Nc2nccc(-c3cccnc3)n2)cc1NC(=O)c1ccc(CN2CCN(C)CC2)cc1 | – | – | > 10 | > 10
Cc1ccc(NC(=O)/C=C/CN(C)C)cc1C(=O)Nc1nccc(-c2cccnc2)n1 | – | 5 | > 10 | –
Cc1ncnc(Nc2ccc(OCc3cccc(F)c3)c(Cl)c2)c1/C=C/c1cccc(NC(=O)/C=C/CN(C)C)c1 | > 10 | > 5 | – | –

Continued, in another order:

IC50 [1] [µM] | IC50 [2] [µM] | SMILES | IC50 (A549) [µM] | IC50 (HL-60) [µM]
– | 2.3 | CN1CCN(Cc2ccc(C(=O)Nc3ccc(-c4cncc(C#N)c4Nc4ccc(OCc5ccccn5)c(Cl)c4)cc3)cc2)CC1 | > 10 | 6
– | 2.5 | CN1CCN(Cc2ccc(C(=O)Nc3ccc(-c4cncc(C#N)c4Nc4ccc(OCc5cccc(F)c5)c(Cl)c4)cc3)cc2)CC1 | 6 | 1.8
– | 1 | CCOc1cc(N)c(C(=O)Nc2ccc(OCc3ccccn3)c(Cl)c2)cc1NC(=O)c1ccc(CN2CCN(C)CC2)cc1 | 6 | 8
– | 5.5 | CCOc1cc([N+](=O)[O-])c(C(=O)Nc2ccc(OCc3cccc(F)c3)c(Cl)c2)cc1NC(=O)c1ccc(CN2CCN(C)CC2)cc1 | 6 | 4.5
– | 5 | CCOc1cc(N)c(C(=O)Nc2ccc(OCc3cccc(F)c3)c(Cl)c2)cc1NC(=O)c1ccc(CN2CCN(C)CC2)cc1 | 6 | 7
– | 5 | CCOc1cc([N+](=O)[O-])c(C(=O)Nc2ccc(F)c(Cl)c2)cc1NC(=O)c1ccc(CN2CCN(C)CC2)cc1 | 6 | 5.5
– | 0.8 | CCOc1cc(N)c(C(=O)Nc2ccc(F)c(Cl)c2)cc1NC(=O)c1ccc(CN2CCN(C)CC2)cc1 | > 10 | > 10
– | 3.5 | CCOc1ccc(C(=O)Nc2ccc(OCc3ccccn3)c(Cl)c2)cc1NC(=O)c1ccc(CN2CCN(C)CC2)cc1 | 6 | > 10
– | 0.45 | Cc1ccc(NC(=O)/C=C/CN(C)C)cc1C(=O)Nc1ccc(OCc2cccc(F)c2)c(Cl)c1 | 7 | 5.5
– | 0.6 | Cc1ccc(NC(=O)c2ccc(CN3CCN(C)CC3)cc2)cc1C(=O)Nc1ccc(OCc2cccc(F)c2)c(Cl)c1 | 5.5 | 6
– | 6 | Cc1ccc(NC(=O)c2ccc(CN3CCN(C)CC3)cc2)cc1C(=O)Nc1nccc(-c2cccc(F)c2)n1 | > 10 | –
